Columns and labels:
Type in all cases: functional
[1] = Antioxidant activity assessed as superoxide radical scavenging activity by xanthine oxidase method
How it was run: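 Superoxide generated by xanthine/xanthine oxidase in 50 mM potassium phosphate buffer (pH 7.8) containing 1 mM EDTA, 0.04 mM NBT, 0.18 mM xanthine and 250 mU/mL xanthine oxidase. Samples tested at a series of concentrations. Incubation 30 min at 37 C in the dark. Superoxide reduction of NBT to blue formazan used as read-out. IC50 determined.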

[2] = Ratio of IC50 for drug to trolox for ABTS radical scavenging activity
How it was run: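 ABTS radical cation made from 7 mM aqueous ABTS stock reacted with 2.45 mM potassium persulfate, left 12 h in the dark. Radical solution mixed with samples in ethanol. Absorbance read at 734 nm up to 6 min after mixing. IC50 expressed relative to trolox.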

[3] = Ratio of IC50 for drug to trolox for DPPH radical scavenging activity

Row | SMILES | IC50 [1] [µM] | Ratio IC50 [2] | Ratio IC50 [3]
1 | CC1=CC(=O)C2(O1)C(c1cc3oc(=O)c4cc(O)c(O)cc4c3c(=O)o1)=Cc1cc(O)c(O)cc12 (stereo unspecified) [PHELLIGRIDIN E] | 120 | 0.4 | 1.57
2 | Cc1cc(=O)cc(-c2cc(O)c(O)cc2-c2c(O)cc(/C=C/c3ccc(O)c(O)c3)oc2=O)o1 | 97.6 | 0.65 | 0.82
3 | O=C(O)/C=C/c1ccc(O)c(O)c1 [CAFFEIC ACID] | 10.2 | 0.66 | 0.41
4 | O=C1C=C(/C=C/c2ccc(O)c(O)c2)OC12C(c1cc3oc(=O)c4cc(O)c(O)cc4c3c(=O)o1)=Cc1cc(O)c(O)cc12 (stereo unspecified) [PHELLIGRIDIN G] | 92.3 | 0.43 | 1.48

The next lines start with results.

Row | IC50 [1] [µM] | SMILES | Ratio IC50 [2] | Ratio IC50 [3]
5 | 93.6 | O=c1oc(/C=C/c2ccc(O)c(O)c2)cc(O)c1-c1cc(O)c(O)cc1/C=C/c1cc2oc(=O)c3cc(O)c(O)cc3c2c(=O)o1 [PHELLIGRIDIN I] | 0.43 | 1.45
6 | 85.5 | O=c1oc2cc(/C=C/c3ccc(O)c(O)c3)oc(=O)c2c2cc(O)c(O)cc12 [PHELLIGRIDIN D] | 0.33 | 1.51
7 | 90.8 | CC(=O)C1(O)C(c2cc3oc(=O)c4cc(O)c(O)cc4c3c(=O)o2)=Cc2cc(O)c(O)cc21 (stereo unspecified) | 0.58 | 1.42

Reference: ChEMBL document CHEMBL1138306, “New antioxidant polyphenols from the medicinal mushroom Inonotus obliquus” (Bioorg Med Chem Lett, 2007)
